Some results are limits rather than exact numbers.

As usually defined, the EC50 is the concentration that produces a half-maximal response. Usually IC50 stands for the concentration that inhibits the measured activity by half.

T2 sequence (Q8R455 whole entry): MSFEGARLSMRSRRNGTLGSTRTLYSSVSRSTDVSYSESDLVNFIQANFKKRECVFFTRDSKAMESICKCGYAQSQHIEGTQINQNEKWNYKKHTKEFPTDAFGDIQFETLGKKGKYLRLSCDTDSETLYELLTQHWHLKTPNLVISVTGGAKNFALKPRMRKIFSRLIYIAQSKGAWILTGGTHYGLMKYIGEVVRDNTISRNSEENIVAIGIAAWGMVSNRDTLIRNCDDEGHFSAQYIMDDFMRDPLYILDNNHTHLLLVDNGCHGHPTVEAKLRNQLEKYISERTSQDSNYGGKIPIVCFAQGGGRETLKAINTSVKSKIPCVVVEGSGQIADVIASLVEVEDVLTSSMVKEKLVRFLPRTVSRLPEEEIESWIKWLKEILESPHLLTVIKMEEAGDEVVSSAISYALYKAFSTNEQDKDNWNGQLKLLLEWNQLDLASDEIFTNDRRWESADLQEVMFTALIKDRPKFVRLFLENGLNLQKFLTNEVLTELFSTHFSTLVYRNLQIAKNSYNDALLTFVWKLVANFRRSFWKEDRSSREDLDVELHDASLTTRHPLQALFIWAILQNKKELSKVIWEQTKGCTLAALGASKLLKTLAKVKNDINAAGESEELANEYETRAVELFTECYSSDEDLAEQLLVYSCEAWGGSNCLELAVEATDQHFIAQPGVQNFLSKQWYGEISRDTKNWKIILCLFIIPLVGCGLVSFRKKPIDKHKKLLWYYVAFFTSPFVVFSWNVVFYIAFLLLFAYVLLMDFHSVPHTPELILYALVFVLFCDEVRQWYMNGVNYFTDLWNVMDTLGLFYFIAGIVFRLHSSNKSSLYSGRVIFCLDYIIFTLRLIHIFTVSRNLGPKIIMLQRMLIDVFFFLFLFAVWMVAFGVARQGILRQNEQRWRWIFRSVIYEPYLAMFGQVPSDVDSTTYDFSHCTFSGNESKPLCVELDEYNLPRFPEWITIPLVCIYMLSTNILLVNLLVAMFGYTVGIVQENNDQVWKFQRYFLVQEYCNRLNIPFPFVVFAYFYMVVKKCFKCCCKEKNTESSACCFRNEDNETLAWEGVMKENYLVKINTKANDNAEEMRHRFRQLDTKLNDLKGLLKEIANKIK
Chain of Transient receptor potential cation channel subfamily M member 8 (Rattus norvegicus) (Q8R455 whole entry, looked up): as the sequence (Q8R455 whole entry) above
Chain of Transient receptor potential cation channel subfamily A member 1 (Rattus norvegicus) (Q6RI86 whole entry): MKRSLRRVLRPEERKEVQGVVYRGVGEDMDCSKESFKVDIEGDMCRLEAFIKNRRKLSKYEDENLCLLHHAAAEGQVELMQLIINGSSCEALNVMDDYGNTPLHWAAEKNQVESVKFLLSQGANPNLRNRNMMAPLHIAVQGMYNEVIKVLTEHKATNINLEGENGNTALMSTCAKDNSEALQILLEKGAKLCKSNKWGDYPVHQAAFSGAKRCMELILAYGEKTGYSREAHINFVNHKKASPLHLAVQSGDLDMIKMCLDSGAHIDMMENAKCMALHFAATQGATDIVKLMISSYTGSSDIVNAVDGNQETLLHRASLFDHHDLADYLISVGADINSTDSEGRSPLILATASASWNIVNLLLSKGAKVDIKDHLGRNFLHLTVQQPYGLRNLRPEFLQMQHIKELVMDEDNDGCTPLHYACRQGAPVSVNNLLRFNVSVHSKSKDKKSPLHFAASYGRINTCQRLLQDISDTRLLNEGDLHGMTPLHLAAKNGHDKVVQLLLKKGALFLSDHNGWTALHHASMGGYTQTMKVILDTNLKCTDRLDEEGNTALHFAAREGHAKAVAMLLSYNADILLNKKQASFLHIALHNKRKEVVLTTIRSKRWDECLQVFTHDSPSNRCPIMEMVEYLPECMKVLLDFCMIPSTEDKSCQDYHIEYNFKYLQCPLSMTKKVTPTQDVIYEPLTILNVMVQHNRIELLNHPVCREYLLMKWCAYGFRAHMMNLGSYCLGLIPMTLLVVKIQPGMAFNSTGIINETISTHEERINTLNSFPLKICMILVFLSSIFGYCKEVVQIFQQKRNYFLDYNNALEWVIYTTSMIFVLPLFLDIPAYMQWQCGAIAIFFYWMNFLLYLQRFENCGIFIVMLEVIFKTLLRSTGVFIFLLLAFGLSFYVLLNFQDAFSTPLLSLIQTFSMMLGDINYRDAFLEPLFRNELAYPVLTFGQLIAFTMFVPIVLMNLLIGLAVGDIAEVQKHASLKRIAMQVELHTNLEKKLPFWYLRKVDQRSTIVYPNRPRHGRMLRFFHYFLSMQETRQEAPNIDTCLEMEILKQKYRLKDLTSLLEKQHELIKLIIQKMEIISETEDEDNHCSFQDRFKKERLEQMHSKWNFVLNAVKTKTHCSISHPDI
T1 sequence (Q6RI86 whole entry): as above

The first experiment deals with Transient receptor potential cation channel subfamily A member 1 (Rattus norvegicus) (UniProt Q6RI86). As to the kind of experiment: Activation of rat TRPA1 expressed in HEK293 cells assessed as stimulation of intracellular Ca2+ levels relative to 100 uM allyl isothiocyanate. It counts as cell-based. In outline:
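Efficacy on stably transfected rat TRPA1-HEK293 cells is the intracellular Ca2+ rise expressed as percent of the allyl isothiocyanate response. Means ± SEM, N = 3.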
With `Cc1ccc(C(C)C)c(NC(=O)Nc2ccc(C(C)(C)C)cc2)c1`, the Efficacy is 235%.
The same measure, in the same setting: the value for `Cc1ccc(C(C)C)c(NC(=O)Oc2ccc(C(C)(C)C)cc2)c1` was 132%.
Same read-out and setting: the value for `Cc1ccc(C(C)C)c(C(=O)Nc2ccc(Cl)cc2)c1` was below 10%.
Still for that read-out and setting: then `COc1ccc(NC(=O)Oc2cc(C)ccc2C(C)C)cc1`, with 264%; and `Cc1ccc(C(C)C)c(NC(=O)Cc2ccc(-c3ccccc3)cc2)c1`, with 212%.
Regarding `Cc1ccc(C(C)C)c(C(=O)NCCc2ccccc2)c1`, the Efficacy is below 10%.
On the same count and under the same terms, the value for `Cc1ccc(C(C)C)c(N)c1` was 57.4%; that for `Cc1ccc(C(C)C)c(C(=O)Oc2ccc(-c3ccccc3)cc2)c1` was 195%; that for `COc1ccc(OC(=O)c2cc(C)ccc2C(C)C)cc1` was 194%.
Same read-out and setting: then `Cc1ccc(C(C)C)c(C(=O)Nc2ccc(C(F)(F)F)cc2)c1`, with 65.4%.

Another experiment addresses T1, Transient receptor potential cation channel subfamily A member 1 (Rattus norvegicus, UniProt Q6RI86). As to the kind of experiment: Activation of rat TRPA1 expressed in HEK293 cells assessed as stimulation of intracellular Ca2+ levels. Format: cell-based. Put shortly:
(§1)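 HEK293 cells stably transfected with rat TRPA1, rat TRPM8 or rat TRPV3 cDNA. Compounds were applied and the rise in intracellular Ca2+ was recorded.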
For the compound `Cc1ccc(C(C)C)c(NC(=O)Nc2ccc(C(C)(C)C)cc2)c1`, the EC50 worked out at 4.3 µM.
Still for that read-out and setting: then `Cc1ccc(C(C)C)c(NC(=O)Oc2ccc(C(C)(C)C)cc2)c1`, with 1.3 µM.
As for `COc1ccc(NC(=O)Oc2cc(C)ccc2C(C)C)cc1`, the EC50 was found to be 7.4 µM.
The same measure, in the same setting: then `Cc1ccc(C(C)C)c(NC(=O)Cc2ccc(-c3ccccc3)cc2)c1`, with 6.5 µM.
As to `Cc1ccc(C(C)C)c(N)c1`, the half-maximal effective concentration (EC50) was 64.2 µM.
For the compound `Cc1ccc(C(C)C)c(C(=O)Oc2ccc(-c3ccccc3)cc2)c1`, the 50% effective concentration (EC50) amounted to 7.4 µM.
Still for that read-out and setting: the value for `COc1ccc(OC(=O)c2cc(C)ccc2C(C)C)cc1` was 3.6 µM.
On the same count and under the same terms, the value for `Cc1ccc(C(C)C)c(C(=O)Nc2ccc(C(F)(F)F)cc2)c1` was 3.9 µM.

A further experiment addresses T1, Transient receptor potential cation channel subfamily A member 1. Put plainly: Inhibition of rat TRPA1 expressed in HEK293 cells assessed as reduction in 100 uM allyl isothiocyanate-stimulated increase in intracellular Ca2+ levels. It counts as cell-based. In outline: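 Rat TRPA1-HEK293 stable cells were preincubated 5 min with compound, then incubation continued with allyl isothiocyanate.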
On to `Cc1ccc(C(C)C)c(NC(=O)Nc2ccc(C(C)(C)C)cc2)c1`, for which the IC50 worked out at 25 µM.
Still for that read-out and setting: then `Cc1ccc(C(C)C)c(NC(=O)Oc2ccc(C(C)(C)C)cc2)c1`, with 0.78 µM; and `Cc1ccc(C(C)C)c(C(=O)Nc2ccc(Cl)cc2)c1`, with 26.1 µM.
The same measure, in the same setting: then `COc1ccc(NC(=O)Oc2cc(C)ccc2C(C)C)cc1`, with 4.5 µM.
Still for that read-out and setting: the value for `Cc1ccc(C(C)C)c(NC(=O)Cc2ccc(-c3ccccc3)cc2)c1` was 3.9 µM; that for `Cc1ccc(C(C)C)c(C(=O)NCCc2ccccc2)c1` was above 100 µM; that for `Cc1ccc(C(C)C)c(N)c1` was 212 µM.
With `Cc1ccc(C(C)C)c(C(=O)Oc2ccc(-c3ccccc3)cc2)c1`, the IC50 came to 12.7 µM.
Still for that read-out and setting: the value for `COc1ccc(OC(=O)c2cc(C)ccc2C(C)C)cc1` was 3.6 µM; that for `Cc1ccc(C(C)C)c(C(=O)Nc2ccc(C(F)(F)F)cc2)c1` was 3.6 µM.

For a further experiment, the target named is Transient receptor potential cation channel subfamily M member 8 (Rattus norvegicus) (UniProt Q8R455). As to the kind of experiment: Activation of rat TRPM8 expressed in HEK293 cells assessed as stimulation of intracellular Ca2+ levels relative to 4 uM ionomycin. It counts as cell-based. Put shortly:
(§2)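 Efficacy on HEK293 cells stably expressing rat TRPM8 or rat TRPV3 is the intracellular Ca2+ elevation expressed as percent of the ionomycin response.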
With `Cc1ccc(C(C)C)c(NC(=O)Nc2ccc(C(C)(C)C)cc2)c1`, the Efficacy was below 10%.
The same measure, in the same setting: then `Cc1ccc(C(C)C)c(NC(=O)Oc2ccc(C(C)(C)C)cc2)c1`, with below 10%.
For the compound `Cc1ccc(C(C)C)c(C(=O)Nc2ccc(Cl)cc2)c1`, the Efficacy was determined as 43.2%.
The same measure, in the same setting: then `COc1ccc(NC(=O)Oc2cc(C)ccc2C(C)C)cc1`, with 30.3%; and `Cc1ccc(C(C)C)c(NC(=O)Cc2ccc(-c3ccccc3)cc2)c1`, with below 10%; and `Cc1ccc(C(C)C)c(C(=O)NCCc2ccccc2)c1`, with 64.1%.
On the same count and under the same terms, then `Cc1ccc(C(C)C)c(N)c1`, with 33.8%; and `Cc1ccc(C(C)C)c(C(=O)Oc2ccc(-c3ccccc3)cc2)c1`, with below 10%; and `COc1ccc(OC(=O)c2cc(C)ccc2C(C)C)cc1`, with below 10%.
The same measure, in the same setting: then `Cc1ccc(C(C)C)c(C(=O)Nc2ccc(C(F)(F)F)cc2)c1`, with 13.9%.

In a further experiment the target is T2, Transient receptor potential cation channel subfamily M member 8 (Rattus norvegicus, UniProt Q8R455). As to the kind of experiment: Activation of rat TRPM8 expressed in HEK293 cells assessed as stimulation of intracellular Ca2+ levels. Format: cell-based. In outline:
as §1
For `Cc1ccc(C(C)C)c(C(=O)Nc2ccc(Cl)cc2)c1`, the concentration giving a half-maximal response (EC50) turned out to be 0.85 µM.
On the same count and under the same terms, the value for `COc1ccc(NC(=O)Oc2cc(C)ccc2C(C)C)cc1` was 5.1 µM; that for `Cc1ccc(C(C)C)c(C(=O)NCCc2ccccc2)c1` was 0.27 µM.
On the same count and under the same terms, then `Cc1ccc(C(C)C)c(N)c1`, with 43.4 µM.
On the same count and under the same terms, the value for `Cc1ccc(C(C)C)c(C(=O)Nc2ccc(C(F)(F)F)cc2)c1` was 45.8 µM.

For a further experiment, the target named is T2, Transient receptor potential cation channel subfamily M member 8. As to the kind of experiment: Inhibition of rat TRPM8 expressed in HEK293 cells assessed as reduction in […] icilin-stimulated increase in intracellular Ca2+ levels. Format: cell-based.
Turning to `Cc1ccc(C(C)C)c(NC(=O)Nc2ccc(C(C)(C)C)cc2)c1`, the IC50 was above 100 µM.
For `Cc1ccc(C(C)C)c(NC(=O)Oc2ccc(C(C)(C)C)cc2)c1`, the IC50 turned out to be 0.7 µM.
Still for that read-out and setting: the value for `Cc1ccc(C(C)C)c(C(=O)Nc2ccc(Cl)cc2)c1` was 4.8 µM; that for `COc1ccc(NC(=O)Oc2cc(C)ccc2C(C)C)cc1` was 2.5 µM; that for `Cc1ccc(C(C)C)c(NC(=O)Cc2ccc(-c3ccccc3)cc2)c1` was 31.2 µM.
The same measure, in the same setting: the value for `Cc1ccc(C(C)C)c(C(=O)NCCc2ccccc2)c1` was 0.6 µM; that for `Cc1ccc(C(C)C)c(N)c1` was 238 µM.
The same measure, in the same setting: then `Cc1ccc(C(C)C)c(C(=O)Oc2ccc(-c3ccccc3)cc2)c1`, with above 100 µM; and `COc1ccc(OC(=O)c2cc(C)ccc2C(C)C)cc1`, with above 100 µM; and `Cc1ccc(C(C)C)c(C(=O)Nc2ccc(C(F)(F)F)cc2)c1`, with 3.2 µM.

Another experiment has the same target. As to the kind of experiment: Inhibition of rat TRPM8 expressed in HEK293 cells assessed as reduction in 20 uM menthol-stimulated increase in intracellular Ca2+ levels. Format: cell-based. Put shortly: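 IC50 on rat TRPM8 stably expressed in HEK293 cells, measured as inhibition of the intracellular Ca2+ response to icilin or menthol. Means ± SEM, N = 3.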
`Cc1ccc(C(C)C)c(NC(=O)Nc2ccc(C(C)(C)C)cc2)c1`: the IC50 was 26.7 µM.
On the same count and under the same terms, then `Cc1ccc(C(C)C)c(NC(=O)Oc2ccc(C(C)(C)C)cc2)c1`, with 0.85 µM.
In the case of `Cc1ccc(C(C)C)c(C(=O)Nc2ccc(Cl)cc2)c1`, the IC50 is 5 µM.
The same measure, in the same setting: then `COc1ccc(NC(=O)Oc2cc(C)ccc2C(C)C)cc1`, with 5.2 µM; and `Cc1ccc(C(C)C)c(NC(=O)Cc2ccc(-c3ccccc3)cc2)c1`, with 78.3 µM.
As to `Cc1ccc(C(C)C)c(C(=O)NCCc2ccccc2)c1`, the IC50 stood at 0.32 µM.
Same read-out and setting: then `Cc1ccc(C(C)C)c(N)c1`, with 113 µM; and `Cc1ccc(C(C)C)c(C(=O)Oc2ccc(-c3ccccc3)cc2)c1`, with above 100 µM; and `COc1ccc(OC(=O)c2cc(C)ccc2C(C)C)cc1`, with 77.4 µM.
The same measure, in the same setting: the value for `Cc1ccc(C(C)C)c(C(=O)Nc2ccc(C(F)(F)F)cc2)c1` was 4.4 µM.

In another experiment the test system is HEK293. Put plainly: Activation of rat TRPV3 expressed in HEK293 cells assessed as stimulation of intracellular Ca2+ levels relative to 4 uM ionomycin. Format: cell-based. In outline: as §2
Take `Cc1ccc(C(C)C)c(NC(=O)Nc2ccc(C(C)(C)C)cc2)c1`: the Efficacy turned out to be 31.6%.
For the compound `Cc1ccc(C(C)C)c(NC(=O)Oc2ccc(C(C)(C)C)cc2)c1`, the Efficacy amounted to 62.5%.
Regarding `Cc1ccc(C(C)C)c(C(=O)Nc2ccc(Cl)cc2)c1`, the Efficacy turned out to be 43.4%.
As to `COc1ccc(NC(=O)Oc2cc(C)ccc2C(C)C)cc1`, the Efficacy was below 10%.
Take `Cc1ccc(C(C)C)c(NC(=O)Cc2ccc(-c3ccccc3)cc2)c1`: the Efficacy stood at 39.3%.
Same read-out and setting: then `Cc1ccc(C(C)C)c(C(=O)NCCc2ccccc2)c1`, with below 10%; and `Cc1ccc(C(C)C)c(N)c1`, with below 10%; and `Cc1ccc(C(C)C)c(C(=O)Oc2ccc(-c3ccccc3)cc2)c1`, with 64.3%.
Same read-out and setting: the value for `COc1ccc(OC(=O)c2cc(C)ccc2C(C)C)cc1` was 27.1%.
On the same count and under the same terms, the value for `Cc1ccc(C(C)C)c(C(=O)Nc2ccc(C(F)(F)F)cc2)c1` was 22.1%.

Tested on in another experiment: not listed separately
As to the kind of experiment: Activation of rat TRPV3 expressed in HEK293 cells assessed as stimulation of intracellular Ca2+ levels. Format: cell-based. Put shortly: as §1
`Cc1ccc(C(C)C)c(NC(=O)Nc2ccc(C(C)(C)C)cc2)c1`: the EC50 was determined as 7.6 µM.
The same measure, in the same setting: then `Cc1ccc(C(C)C)c(NC(=O)Oc2ccc(C(C)(C)C)cc2)c1`, with 1.4 µM.
Same read-out and setting: then `Cc1ccc(C(C)C)c(C(=O)Nc2ccc(Cl)cc2)c1`, with 11.8 µM; and `Cc1ccc(C(C)C)c(NC(=O)Cc2ccc(-c3ccccc3)cc2)c1`, with 6.3 µM.
Same read-out and setting: the value for `Cc1ccc(C(C)C)c(C(=O)Oc2ccc(-c3ccccc3)cc2)c1` was 14.5 µM; that for `COc1ccc(OC(=O)c2cc(C)ccc2C(C)C)cc1` was 4 µM; that for `Cc1ccc(C(C)C)c(C(=O)Nc2ccc(C(F)(F)F)cc2)c1` was 59.7 µM.

Tested on in the next experiment: not listed separately
Put plainly: Inhibition of rat TRPV3 expressed in HEK293 cells assessed as reduction in 100 uM thymol-stimulated increase in intracellular Ca2+ levels. Format: cell-based.
For `Cc1ccc(C(C)C)c(NC(=O)Nc2ccc(C(C)(C)C)cc2)c1`, the IC50 is 3.3 µM.
Same read-out and setting: the value for `Cc1ccc(C(C)C)c(NC(=O)Oc2ccc(C(C)(C)C)cc2)c1` was 1.9 µM; that for `Cc1ccc(C(C)C)c(C(=O)Nc2ccc(Cl)cc2)c1` was 4.9 µM; that for `COc1ccc(NC(=O)Oc2cc(C)ccc2C(C)C)cc1` was 64.3 µM.
Same read-out and setting: then `Cc1ccc(C(C)C)c(NC(=O)Cc2ccc(-c3ccccc3)cc2)c1`, with 29.7 µM; and `Cc1ccc(C(C)C)c(C(=O)NCCc2ccccc2)c1`, with 75.4 µM; and `Cc1ccc(C(C)C)c(N)c1`, with above 100 µM.
Still for that read-out and setting: the value for `Cc1ccc(C(C)C)c(C(=O)Oc2ccc(-c3ccccc3)cc2)c1` was 2.9 µM; that for `COc1ccc(OC(=O)c2cc(C)ccc2C(C)C)cc1` was 5 µM.
Turning to `Cc1ccc(C(C)C)c(C(=O)Nc2ccc(C(F)(F)F)cc2)c1`, the IC50 amounted to 75.1 µM.
